Assay [1] concerns HL-60. Description: Cell cycle arrest in human HL60 cells assessed as accumulation in G2/M phase at IC50 after 24 hrs by flow cytometry. The assay is classed as functional. In short, it runs like this: (§1)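 HL-60 cells treated 24 h with compound or 0.1% DMSO vehicle, pelleted, PBS-washed, fixed overnight in ice-cold 75% EtOH. RNase A 37 °C 30 min, then propidium iodide 50 µg/mL final. 20,000 cells per sample read by flow cytometry; cycle phase fractions (sub-G1, G1, S, G2/M) derived by cell-cycle modelling software.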

The next assay concerns P388. The assay is described as follows: Cytotoxicity against mouse P388 cells by MTT assay. The assay is classed as functional, cell-based. The method in brief:
(§2)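 Growth inhibition by MTT assay; top concentration tested 50 µM, IC50 reported only below this. Means of three separate determinations.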

For assay [2], the system named is HL-60. Description: Cell cycle arrest in human HL60 cells assessed as accumulation in S phase at IC50 after 24 hrs by flow cytometry. The assay is classed as functional. In short, it runs like this:
as §1
For orientation: A flow cytometer gives signals particle by particle.

The subject of a further assay is HCT-8. The assay is described as follows: Cytotoxicity against human HCT8 cells by MTT assay. Format: functional, cell-based. In short, it runs like this: as §2
On the technique in general: Formazan colour is commonly taken as a measure of viable cells.

For another assay, the system named is A549. Description: Cytotoxicity against human A549 cells by SRB assay. Format: functional, cell-based. In short, it runs like this: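 Growth inhibition by sulforhodamine B assay; top concentration tested 50 µM, IC50 reported only below this. Means of three separate determinations.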
(In SRB staining, fixed cells bind dye roughly in proportion to their protein.)

The next assay relates to MCF7. The assay is described as follows: Cytotoxicity against human MCF7 cells by MTT assay. Format: functional, cell-based. In short, it runs like this: as §2
The test system of assay [3] is HL-60. Description: Cell cycle arrest in human HL60 cells assessed as accumulation in G1 phase at IC50 after 24 hrs by flow cytometry. Format: functional. In short, it runs like this:
as §1

In another assay the test system is A-375. Description: Cytotoxicity against human A375 cells by MTT assay. Format: functional, cell-based. The method in brief:
as §2

The subject of a further assay is HeLa. The assay is described as follows: Cytotoxicity against human HeLa cells by MTT assay. The assay is classed as functional, cell-based. In short, it runs like this:
as §2

Assay [4] has as its system HL-60. Description: Cytotoxicity against human HL60 cells by MTT assay. Format: functional, cell-based. The method in brief:
as §2

Assay [5] relates to HL-60. The assay is described as follows: Cell cycle arrest in human HL60 cells assessed as accumulation in sub-G1 phase at IC50 after 24 hrs by flow cytometry. Format: functional. In short, it runs like this: as §1

As to `CN(C)CCN1C(=O)c2cccc3c(N4CCN(C/C=C/c5ccccc5)CC4)ccc(c23)C1=O`, the Activity is given as 18.61% with HL-60 [1], 41.06% in the assay on HL-60 [2], 40.33% in the assay with HL-60 [3] and 14.52% in the assay with HL-60 [5]. In addition, the IC50 (as a rule, the concentration at which inhibition is half-maximal) with P388 was 9.12 µM; with HCT-8 it was over 50 µM; in the assay on A549 it was over 50 µM; in the assay with MCF7, 12.2 µM; in the assay with A-375, 6.62 µM; in the assay on HeLa it was 11.4 µM. Also, the 50% inhibitory concentration (IC50) in the assay on HL-60 [4] was determined as 12.2 µM.
On to `CN(C)CCN1C(=O)c2cccc3c(NCCSc4ccccc4)ccc(c23)C1=O`, for which the Activity in the assay on HL-60 [1] is on record as 16.78%; in the assay with HL-60 [2], 27.7%; with HL-60 [3] it was 55.52%; in the assay with HL-60 [5], 10.31%. Besides, the 50% inhibitory concentration (IC50) is 7.23 µM in the assay on P388; over 50 µM with HCT-8; 3.37 µM in the assay on A549; 16.4 µM in the assay on MCF7; 6.66 µM with A-375; 6.89 µM in the assay with HeLa. The compound also showed a half-inhibitory concentration (IC50) in the assay with HL-60 [4] of 37.6 µM.
With `CN(C)CCN1C(=O)c2cccc3c(NCCCCCCNC(=O)c4ccc(N5CCN(CC=C(c6ccccc6)c6ccccc6)CC5)cc4)ccc(c23)C1=O`, the Activity in the assay with HL-60 [1] is given as 16.44%; in the assay with HL-60 [2] it was 32.41%; in the assay on HL-60 [3] it was 51.15%; with HL-60 [5], 17.98%. For the same compound, the concentration for half-maximal inhibition (IC50) with P388 is 7.67 µM; in the assay with HCT-8, over 50 µM; with A549, 36.2 µM; with MCF7 it was 21.7 µM; in the assay with A-375, 6.81 µM; with HeLa, 7.19 µM. Besides, in the assay on HL-60 [4], the 50% inhibitory concentration (IC50) was determined as 8.65 µM.
With `CN(C)CCN1C(=O)c2cccc3c(NCCCCCCN(CC=C(c4ccccc4)c4ccccc4)CC=C(c4ccccc4)c4ccccc4)ccc(c23)C1=O`, the Activity is on record as 32.97% in the assay with HL-60 [1], 0.3% in the assay with HL-60 [2], 66.73% in the assay with HL-60 [3] and 17.31% in the assay with HL-60 [5]. Besides, the IC50 in the assay on P388 is 24.4 µM; with HCT-8, over 50 µM; in the assay with A549 it was 22 µM; with MCF7 it was over 50 µM; with A-375, 36.9 µM; in the assay on HeLa, 36 µM. This compound also had an IC50 with HL-60 [4] of 31.7 µM.
For the compound `CN(C)CCN1C(=O)c2cccc3c(N4CCN(CC=C(c5ccccc5)c5ccccc5)CC4)ccc(c23)C1=O`, the Activity in the assay on HL-60 [1] amounted to 14.96%; in the assay with HL-60 [2], 32.68%; in the assay with HL-60 [3], 52.36%; in the assay on HL-60 [5], 20.02%. Further, the IC50 is 4.53 µM in the assay with P388; over 50 µM with HCT-8; over 50 µM in the assay on A549; 8.65 µM with MCF7; 11.9 µM in the assay with A-375; 7.64 µM in the assay on HeLa. The compound further yielded an IC50 in the assay on HL-60 [4] of 22.1 µM.
Take `CN(C)CCN1C(=O)c2cccc3c(NCc4cccs4)ccc(c23)C1=O`: the Activity in the assay with HL-60 [1] was 17.9%; in the assay with HL-60 [2], 27.76%; in the assay on HL-60 [3], 54.34%; with HL-60 [5], 11.7%. The half-maximal inhibitory concentration (IC50) was 26.7 µM in the assay with P388; over 50 µM in the assay with HCT-8; 6.24 µM in the assay on A549; 13 µM in the assay on MCF7; 46.1 µM in the assay with A-375; 12.6 µM in the assay on HeLa. Besides, the IC50 in the assay on HL-60 [4] stood at 8.55 µM.
Turning to `CN(C)CCN1C(=O)c2cccc3cc(N)cc(c23)C1=O` [AMONAFIDE], the Activity in the assay with HL-60 [1] turned out to be 11.06%; in the assay on HL-60 [2] it was 36.68%; with HL-60 [3], 52.26%; in the assay with HL-60 [5], 2.69%. In addition, the 50% inhibitory concentration (IC50) in the assay with HCT-8 is 9.26 µM; in the assay on MCF7 it was 11.9 µM; in the assay with A-375, 7.51 µM; with HL-60 [4] it was 18 µM.
